Measured values as given in article PMC10963326 (Heliyon, 2024).

Assays:
[1] = target: thrombin exosite 1; conditions: binding to exosite 1 ref 21; cited from earlier work
[2] = target: human thrombin (Homo sapiens, UniProt P00734); assay: Direct inhibition of human thrombin, chromogenic substrate; type: biochemical; conditions: highest concentration tested of 600 μM, data not shown
Summary of the method: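 Thrombin 6 nM final in 20 mM Tris-HCl pH 7.4, 100 mM NaCl, 2.5 mM CaCl2, 0.1% PEG8000, with or without 0.02% Tween80, at 25 or 37 °C. Test compound (DMSO vehicle) added, then either 10 min preincubation or none. Spectrozyme TH at 50 μM final; initial A405 rate. Residual activity was the ratio to the no-compound rate, fitted to a logistic equation for IC50, HS and ΔY.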

| inhibition of thrombin [2] | Molecule | Kd [1] [nM] |
| --- | --- | --- |
|  | [5 F]-Hir-(54–65)-(SO3^−) [HirP] | 28 |
| did not inhibit | CCCCCCCCCCCCOS(=O)(=O)[O-].[Na+] [sodium dodecyl sulfate] |  |
